Measurements from different studies.
Protocols differ between the studies behind these lines.
Target: Dual specificity mitogen-activated protein kinase kinase 1 (MAP2K1, Homo sapiens, UniProt Q02750)

SMILES | observed | action | method | cells | tested at | measurement | value
Cc1ccc(C(=O)Nc2ccc(CN3CCN(C)CC3)c(C(F)(F)F)c2)cc1C#Cc1cnc2cccnn12 | enzyme activity | inhibitor |  |  | 23.5 nM | remaining activity | 100%
CCN1CCN(Cc2ccc(NC(=O)c3ccc(C)c(Oc4ccnc5[nH]ccc45)c3)cc2C(F)(F)F)CC1 | target engagement in cells | inhibitor | chemoproteomics | Huh-7 | 1 µM | inhibition | -41.7%
N#CCCc1ccc2c(c1)-c1[nH]c3ccc([N+](=O)[O-])cc3c1CC(=O)N2 | cell-free assay |  |  |  | 0.5 µM | remaining signal | 97.1%
Cc1sc(C(=O)NC2COC2)cc1-n1cc(NC(=O)Nc2c(F)cccc2Cl)cn1 | enzyme activity | inhibitor |  |  | 10 µM | remaining activity | 95.5%
CNCc1ccc(-c2cc(-c3nc(-c4ccc(S(=O)(=O)C(C)C)cc4)cnc3N)on2)cc1 | enzyme activity | inhibitor |  |  | 0.4 µM | inhibition | 12%
CCOc1cc(-c2nncn2C)ccc1Nc1ncc2cc(C)nc(NCC(C)(C)C)c2n1 | enzyme activity | inhibitor | FRET |  | 1 µM | inhibition | 16%
CNC(=O)c1cc(Oc2ccc(NC(=O)Nc3ccc(Cl)c(C(F)(F)F)c3)cc2)ccn1 | enzyme activity | inhibitor |  |  | 0.3 µM | inhibition | 0%
Cn1c(=O)n(-c2ccc(C(C)(C)C#N)cc2)c2c3cc(-c4cnc5ccccc5c4)ccc3ncc21 | enzyme activity | inhibitor |  |  | 10 µM | remaining activity | 116%
C[C@@H]1CN(c2cc(-c3nn(C)c4ccc(OC5(C)CC5)cc34)ncn2)C[C@H](C)O1 | cell-free assay |  | competition with immobilised ligand |  | 1 µM | remaining binding | 74%
CCN(CC)Cc1cc(Nc2ccnc3cc(Cl)ccc23)ccc1O | cell-free assay |  | competition with immobilised ligand |  | 10 µM | remaining binding | 96%
CC(C)(C)c1nc2c(s1)c1nc(N)ncc1c1ccc(NS(=O)(=O)c3c(F)cccc3F)c(F)c12 | enzyme activity | inhibitor | radiometric |  | 1 µM | remaining activity | 79%
CCN(CC)CCNC(=O)c1c(C)[nH]c(/C=C2\C(=O)Nc3ccc(F)cc32)c1C | enzyme activity | inhibitor |  |  | 1 µM | remaining activity | 44%
CNCc1ccccc1-c1csc([C@H](C)Nc2nc(C)nc3cc(OC)c(OC)cc23)c1 | cell-free assay |  | competition with immobilised ligand |  | 1 µM | remaining binding | 100%
CN(c1ncccc1CNc1nc(Nc2ccc3c(c2)CC(=O)N3)ncc1C(F)(F)F)S(C)(=O)=O | enzyme activity | inhibitor |  |  | 1 µM | inhibition | 77.1%
FC(F)(F)Oc1cccc(-c2cnc3ccc(-c4ccncc4)nn23)c1 | enzyme activity | inhibitor | radiometric |  | 5 µM | activity vs control | 73%
Cc1nccc(COC(=O)N2C[C@@H]3[C@@H](CNC(=O)c4ccc5[nH]nnc5c4)[C@@H]3C2)n1 | cell-free assay |  | competition with immobilised ligand |  | 1 µM | remaining binding | 92%
CCCOc1ccc(OC)c(F)c1C(=O)c1ccc(C(=O)N[C@@H]2CNC[C@H]2NC(=O)c2ccc3[nH]ncc3c2)cc1 | enzyme activity | inhibitor |  |  | 10 µM | remaining activity | 101%
COc1cc(Nc2cnc(C#N)c(O[C@H](C)CN(C)C)n2)ncc1-c1cnn(C)c1 | enzyme activity | inhibitor | radiometric |  | 1 µM | remaining activity | 80%

SMILES | observed | action | method | cells | tested at | measurement | value
Cc1[nH]c(/C=C2\C(=O)Nc3ccc(F)cc32)c(C)c1C(=O)N[C@H]1CCN(C(=O)N(C)C)C1 | enzyme activity | inhibitor |  |  | 1 µM | remaining activity | 59%
Cc1cc(NC(=O)c2cccc3cc(-c4cccc5[nH]nc(N)c45)ccc23)ccc1F | enzyme activity | inhibitor |  |  | 0.1 µM | activity vs control | 102%
CCN(CC)c1ccc(C2=NNC(=O)CC2C)cc1[N+](=O)[O-] (stereo not drawn) | enzyme activity | inhibitor |  |  | 10 µM | remaining activity | 126%
O=C1Nc2ccc(Cl)cc2C1=Cc1cc(Cl)c(O)c(Cl)c1 | cell-free assay |  |  |  | 0.5 µM | remaining signal | 96.8%
Nc1ncnc2occ(-c3ccc(NC(=O)Nc4cc(C(F)(F)F)ccc4F)cc3)c12 | cell-free assay | inhibitor |  |  | 20 µM | remaining signal | 9.3%
COc1cc2ncnc(Nc3ccc(Oc4ccccc4)cc3C)c2cc1OC | enzyme activity | inhibitor |  |  | 1 µM | inhibition | 11%
Nc1nc(Nc2ccc(S(N)(=O)=O)cc2)nn1C(=O)c1c(F)cccc1F | cell-free assay |  |  |  | 0.5 µM | remaining signal | 93.9%
O=C(Nc1ccc(Oc2ccc(F)cc2)cc1)N1CCc2ncccc2[C@H]1c1ccc(F)cc1 | cell-free assay |  | competition with immobilised ligand |  | 1 µM | remaining binding | 98%
CN(C)C1CCN(CC#Cc2nn(C3CCCC3)c3nc(NCc4ccccc4)ncc23)C1 (stereo not drawn) | enzyme activity | inhibitor | FRET |  | 0.1 µM | inhibition | 9%
CC(C)c1ccc(NC(=O)c2cccs2)c(-c2nc3ccccc3[nH]c2=O)c1 | enzyme activity | inhibitor |  |  | 1 µM | activity vs control | 112%
CN(C(=O)c1ccccc1)c1cc(N(C)c2ccc3c(c2)CCc2ccc(C(=O)NCCN4CCOCC4)cc2C3=O)ccc1F | cell-free assay |  | competition with immobilised ligand |  | 1 µM | remaining binding | 100%
Cc1ccc(Nc2nccc(N(C)c3ccc4c(C)n(C)nc4c3)n2)cc1S(N)(=O)=O | enzyme activity | inhibitor |  |  | 10 µM | inhibition | 1%
Cc1cc(-n2nc(Cc3cc(F)cc(C(F)(F)F)c3)nc2C)ccc1C(N)=O | cell-free assay |  | competition with immobilised ligand |  | 1 µM | remaining binding | 100%
CCN(CC)CCNC(=O)c1c(C)[nH]c(/C=C2\C(=O)Nc3ccc(F)cc32)c1C | enzyme activity | inhibitor |  |  | 0.3 µM | inhibition | 36%
CC(C)(O)c1cncc(-c2nc3ccc(F)cc3n2C2CC2)c1 | cell-free assay |  | competition with immobilised ligand |  | 1 µM | remaining binding | 100%
Cn1cnc(Br)c1C1=CN(c2ncnc3[nH]cnc23)CCS1 | enzyme activity | inhibitor | radiometric |  | 2 µM | inhibition | 16.9%
CNC(=O)Nc1ccc2c(c1)CC[C@@]21OC(=O)N(CC(=O)N(Cc2ccc(F)cc2)[C@@H](C)C(F)(F)F)C1=O | cell-free assay |  | competition with immobilised ligand |  | 1 µM | remaining binding | 85%
CC(C)(C)C(=O)c1sc(NC2CCCCC2)nc1N | enzyme activity | inhibitor |  |  | 10 µM | remaining activity | 94%
